Measurements collected from several papers.
Lines come from different studies, so protocols differ.
PADI1: Protein-arginine deiminase type-1 (PADI1, Homo sapiens, UniProt Q9ULC6)
KDR: Vascular endothelial growth factor receptor 2 (KDR, Homo sapiens, UniProt P35968)
CDK16: Cyclin-dependent kinase 16 (CDK16, Homo sapiens, UniProt Q00536)
ATAD2 bromodomain: ATPase family AAA domain-containing protein 2, bromodomain (ATAD2, Homo sapiens, UniProt Q6PL18)

Cc1ccc(C(=O)NCc2ccsc2)cc1C#Cc1cn(C(C)C)c2ncnc(N)c12 — activity vs control ([Pyruvate dehydrogenase (acetyl-transferring)] kinase isozyme 2, mitochondrial (PDK2, Homo sapiens, UniProt Q15119); enzyme activity, inhibitor; 1 µM): 91%
N=C(CCl)NCCC[C@H](NC(=O)c1ccccc1)c1nn[nH]n1 — kinact/KI (PADI1; enzyme activity, inhibitor): 110 M⁻¹ s⁻¹
CC[C@H]1OC(=O)[C@H](C)[C@@H](O[C@H]2C[C@@](C)(OC)[C@@H](O)[C@H](C)O2)[C@H](C)[C@@H](O[C@@H]2O[C@H](C)C[C@H](N(C)C)[C@H]2O)[C@](C)(O)C[C@@H](C)C(=O)[C@H](C)[C@@H](O)[C@]1(C)O — Emax (Motilin receptor (MLNR, Homo sapiens, UniProt O43193); inositol phosphate, agonist, TR-FRET; AD293): 100%
N=C(CF)NCCC[C@H](NC(=O)c1ccccc1C(=O)O)c1nn[nH]n1 — kinact/KI (PADI1; enzyme activity, inhibitor): 1360 M⁻¹ s⁻¹
COc1ccc(NC(=O)c2c(Nc3ccccc3)sc(C(=O)NN=Cc3ccc(Cl)cc3)c2NC(C)=O)cc1 — remaining activity (KDR; enzyme activity, inhibitor; 0.1 µM): 88.3%
Cn1c2c(Cl)c(Cl)ccc2c2cc(N)[nH]c(=O)c21 — ΔTm (CDK16; thermal stability, DSF; 10 µM): 0.3 °C
COc1ccc(NC(=O)c2c(Nc3ccccc3)sc(C#N)c2NC(=O)CNc2ccc(Br)cc2)cc1 — remaining activity (KDR; enzyme activity, inhibitor; 100 µM): 22.3%
CC(C)(C)n1nnc([C@H](CCCNC(=N)CCl)NC(=O)c2ccccc2C(=O)O)n1 — kinact/KI (PADI1; enzyme activity, inhibitor): 2700 M⁻¹ s⁻¹
COc1ccc(NC(=O)c2c(Nc3ccccc3)sc(C#N)c2NC(=O)CNc2ccc([N+](=O)[O-])cc2)cc1 — remaining activity (KDR; enzyme activity, inhibitor; 1 µM): 79.1%
N=C(CCl)NCCC[C@H](NC(=O)c1ccccc1C(=O)O)c1nn[nH]n1 — kinact/KI (PADI1; enzyme activity, inhibitor): 1370 M⁻¹ s⁻¹
NC(=O)[C@H](CCCN=C(N)N)NC(=O)c1ccccc1 — Km (PADI1; enzyme activity, substrate): 160 µM
CC(C)(C)n1nnc([C@H](CCCNC(=N)CF)NC(=O)c2ccc(-c3ccccc3)cc2)n1 — kinact/KI (PADI1; enzyme activity, inhibitor): 14.4 M⁻¹ s⁻¹
COc1ccc(NC(=O)c2c(Nc3ccccc3)sc(C(=O)NN=Cc3cc(OC)c(OC)c(OC)c3)c2NC(C)=O)cc1 — remaining activity (KDR; enzyme activity, inhibitor; 0.1 µM): 95.4%
CN(C)C1CCN(CC#Cc2nn(C3CCCC3)c3nc(NCc4ccccc4)ncc23)C1 (stereo not drawn) — inhibition (Dual specificity mitogen-activated protein kinase kinase 1 (MAP2K1, Homo sapiens, UniProt Q02750); enzyme activity, inhibitor, FRET; 1 µM): 9%
Oc1ccc(-c2nc(-c3ccncc3)c(-c3ccc(F)cc3)[nH]2)cc1 — ΔTm (ATAD2 bromodomain; thermal stability, DSF; 10 µM): 0.05 °C
NS(=O)(=O)c1ccc(Nc2nc(-c3ccc(F)cc3)c3ccccc3n2)cc1 — remaining binding (ATPase family AAA domain-containing protein 2 (ATAD2, Homo sapiens, UniProt Q6PL18); binding, competition with immobilised ligand; 1 µM): 85%
Cc1cnc(Nc2ccc(OCCN3CCCC3)cc2)nc1Nc1cccc(S(=O)(=O)NC(C)(C)C)c1 — ΔTm (ATAD2 bromodomain; thermal stability, DSF; 10 µM): -0.25 °C
CC(=O)NCCc1c[nH]c2ccc(O)cc12 — Km (Sulfotransferase 1C4 (SULT1C4, Homo sapiens, UniProt O75897); enzyme activity, substrate; pH 7): 45.7 µM
NCCCC[C@H](NC(=O)[C@@H]1CCCN1C(=O)[C@@H]1CSSC[C@H](NC(=O)CNC(=O)CNC(=O)CN)C(=O)N[C@@H](Cc2ccc(O)cc2)C(=O)N[C@@H](Cc2ccccc2)C(=O)N[C@@H](CCC(N)=O)C(=O)N[C@@H](CC(N)=O)C(=O)N1)C(=O)NCC(N)=O — Emax (Vasopressin V1a receptor (AVPR1A, Homo sapiens, UniProt P37288); calcium signal, agonist; CHO-S): 41%
Nc1ncnc2occ(-c3ccc(NC(=O)Nc4cc(C(F)(F)F)ccc4F)cc3)c12 — remaining activity (Phosphatidylinositol 5-phosphate 4-kinase type-2 beta (PIP4K2B, Homo sapiens, UniProt P78356); enzyme activity, inhibitor; 20 µM): 100%
CC(C)(C)n1nnc([C@H](CCCNC(=N)CCl)NC(=O)c2ccccc2)n1 — kinact/KI (PADI1; enzyme activity, inhibitor): 52.4 M⁻¹ s⁻¹
Cn1c2c(c3ccc(Cl)c(Cl)c31)C(C#N)C1(CCNCC1)NC2=O (racemic) — ΔTm (CDK16; thermal stability, DSF; 10 µM): 2.6 °C
Cc1ccc(C(=O)Nc2ccc(CN3CCN(C)CC3)c(C(F)(F)F)c2)cc1C#Cc1cnc2cccnn12 — remaining signal (1-phosphatidylinositol 3-phosphate 5-kinase (PIKFYVE, Homo sapiens, UniProt Q9Y2I7); cell-free assay; 23.5 nM): 100%
COc1ccc(C=NNC(=O)c2sc(Nc3ccccc3)c(C(=O)Nc3ccc(OC)cc3)c2NC(C)=O)cc1 — remaining activity (KDR; enzyme activity, inhibitor; 1 µM): 65.5%
